The results in this text go back to ChEMBL document CHEMBL1152461, “Tetracycline-inducible expression of individual secreted aspartic proteases in Candida albicans allows isoenzyme-specific inhibitor screening” (Antimicrob Agents Chemother, 2008).

Assay [1] has as its target T1, Secreted aspartic protease 9 (Candida albicans) (UniProt O42779).
T1 sequence (whole entry): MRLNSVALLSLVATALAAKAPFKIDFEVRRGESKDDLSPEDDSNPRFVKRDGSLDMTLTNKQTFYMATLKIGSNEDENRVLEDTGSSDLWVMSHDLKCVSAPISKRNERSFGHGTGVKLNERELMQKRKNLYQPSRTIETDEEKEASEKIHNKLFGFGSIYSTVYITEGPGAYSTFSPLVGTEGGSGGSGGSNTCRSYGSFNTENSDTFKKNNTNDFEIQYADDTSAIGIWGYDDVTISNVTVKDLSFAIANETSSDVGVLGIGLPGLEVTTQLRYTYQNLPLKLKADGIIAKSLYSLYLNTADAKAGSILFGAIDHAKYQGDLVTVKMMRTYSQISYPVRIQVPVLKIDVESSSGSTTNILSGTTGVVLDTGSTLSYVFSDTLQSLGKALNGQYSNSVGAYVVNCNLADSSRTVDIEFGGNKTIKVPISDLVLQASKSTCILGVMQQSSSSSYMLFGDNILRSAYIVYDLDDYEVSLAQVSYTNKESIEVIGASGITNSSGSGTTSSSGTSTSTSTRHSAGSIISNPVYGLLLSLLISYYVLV
The experiment in a line: Inhibition of SAP9-dependent growth in Candida albicans SAP2MS4B expressing SAP9deltaC493 at 7.3 uM incubated in YCB-BSA medium. In a few lines: (§1)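 Overnight SD-medium (30°C) preculture diluted 1:100 into YCB-BSA (4 g/liter BSA as sole nitrogen source) adjusted to pH 5.0, with 25 μg/ml doxycycline inducing Tet-promoter SAP expression; incubated 37°C. Pepstatin A 7.3 μM or HIV protease inhibitors 100 μM (0.125% DMSO final); DMSO-only control. OD600 monitored over time.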

Assay [2] concerns the target Secreted aspartic protease 8 (Candida albicans) (UniProt O42778). Nature of the assay: Inhibition of SAP8-dependent growth in Candida albicans SAP2MS4B expressing SAP8ex4A at 7.3 uM incubated in YCB-BSA medium. In a few lines:
(§2)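 Overnight SD-medium (30°C) preculture diluted 1:100 into YCB-BSA (yeast carbon base plus 4 g/liter BSA as sole nitrogen source) adjusted to pH 4.0, with 50 μg/ml doxycycline to induce Tet-promoter SAP expression; incubated 30°C. Pepstatin A 7.3 μM or HIV protease inhibitors 100 μM (0.125% DMSO final); DMSO-only control. Growth followed as OD600 over time.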

Assay [3] deals with Secreted aspartic protease 6 (Candida albicans) (UniProt P43095). Nature of the assay: Inhibition of SAP6-dependent growth in Candida albicans SAP2MS4B expressing SAP6ex4A at 7.3 uM incubated in YCB-BSA medium. In a few lines:
as §1

The target in assay [4] is T2, Secreted aspartic protease 5 (Candida albicans (strain SC5314 / ATCC MYA-2876) (Yeast)) (UniProt P43094).
T2 sequence (whole entry): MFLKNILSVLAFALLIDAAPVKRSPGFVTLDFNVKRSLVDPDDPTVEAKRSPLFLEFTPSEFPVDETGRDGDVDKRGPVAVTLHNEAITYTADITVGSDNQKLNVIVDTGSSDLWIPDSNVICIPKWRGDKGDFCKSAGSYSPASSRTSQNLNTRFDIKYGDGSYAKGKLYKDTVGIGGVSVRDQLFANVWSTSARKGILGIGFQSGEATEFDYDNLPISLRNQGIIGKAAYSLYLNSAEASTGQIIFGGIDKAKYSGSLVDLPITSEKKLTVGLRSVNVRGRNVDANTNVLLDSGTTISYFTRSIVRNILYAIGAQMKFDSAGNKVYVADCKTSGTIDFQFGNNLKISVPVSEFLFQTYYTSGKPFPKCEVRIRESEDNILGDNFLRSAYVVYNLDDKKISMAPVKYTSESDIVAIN
The experiment in a line: Inhibition of SAP5-dependent growth in Candida albicans SAP2MS4B expressing SAP5ex4A at 7.3 uM incubated in YCB-BSA medium. In a few lines:
as §1

Assay [5] concerns the target Candidapepsin-4 (Candida albicans (strain WO-1) (Yeast)) (UniProt P43093). The experiment in a line: Inhibition of SAP4-dependent growth in Candida albicans SAP2MS4B expressing SAP4ex4A at 7.3 uM incubated in YCB-BSA medium. In outline:
as §1

The target of assay [6] is Secreted aspartic protease 3 (Candida albicans) (UniProt P0CY28). Nature of the assay: Inhibition of SAP3-dependent growth in Candida albicans SAP2MS4B expressing SAP3ex4A at 7.3 uM incubated in YCB-BSA medium. In outline: as §2
Secreted aspartic protease 3 (Candida albicans), sequence (P0CY28 whole entry): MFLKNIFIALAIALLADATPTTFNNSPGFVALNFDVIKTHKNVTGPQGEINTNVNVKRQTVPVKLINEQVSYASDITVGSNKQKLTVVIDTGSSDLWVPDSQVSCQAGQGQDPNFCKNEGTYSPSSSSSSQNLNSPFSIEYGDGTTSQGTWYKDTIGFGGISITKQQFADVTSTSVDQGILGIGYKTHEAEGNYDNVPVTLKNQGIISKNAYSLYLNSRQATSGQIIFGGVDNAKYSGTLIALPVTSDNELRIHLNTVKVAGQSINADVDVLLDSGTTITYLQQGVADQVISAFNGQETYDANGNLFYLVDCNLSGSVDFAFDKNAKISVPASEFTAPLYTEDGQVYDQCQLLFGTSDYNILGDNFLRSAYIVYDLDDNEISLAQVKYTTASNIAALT
The target of assay [7] is Secreted aspartic protease 1 (Candida albicans) (UniProt P0CY26). The experiment in a line: Inhibition of SAP1-dependent growth in Candida albicans SAP2MS4B expressing SAP1ex4A at 7.3 uM incubated in YCB-BSA medium. In a few lines:
as §2

The target of assay [8] is Secreted aspartic protease 8 (Candida albicans) (UniProt O42778). Nature of the assay: Inhibition of SAP8-dependent growth in Candida albicans SAP2MS4B expressing SAP8ex4A at 100 uM incubated in YCB-BSA medium. In a few lines: as §2
Secreted aspartic protease 8 (Candida albicans), sequence (O42778 whole entry): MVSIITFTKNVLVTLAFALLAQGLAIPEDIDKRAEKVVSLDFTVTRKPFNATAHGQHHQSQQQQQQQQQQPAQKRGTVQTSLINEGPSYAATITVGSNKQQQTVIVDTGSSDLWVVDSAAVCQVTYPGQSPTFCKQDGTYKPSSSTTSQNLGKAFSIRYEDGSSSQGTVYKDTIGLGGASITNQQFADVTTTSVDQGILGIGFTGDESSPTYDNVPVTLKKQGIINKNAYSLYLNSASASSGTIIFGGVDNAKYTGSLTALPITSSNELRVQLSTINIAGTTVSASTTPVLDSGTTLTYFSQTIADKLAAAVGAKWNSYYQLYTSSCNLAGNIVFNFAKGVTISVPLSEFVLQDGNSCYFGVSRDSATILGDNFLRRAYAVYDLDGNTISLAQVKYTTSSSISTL
The target of assay [9] is Secreted aspartic protease 6 (Candida albicans) (UniProt P43095). Nature of the assay: Inhibition of SAP6-dependent growth in Candida albicans SAP2MS4B expressing SAP6ex4A at 100 uM incubated in YCB-BSA medium. In a few lines:
as §1

Assay [10] deals with T2, Secreted aspartic protease 5 (Candida albicans (strain SC5314 / ATCC MYA-2876) (Yeast)). Nature of the assay: Inhibition of SAP5-dependent growth in Candida albicans SAP2MS4B expressing SAP5ex4A at 100 uM incubated in YCB-BSA medium. In a few lines:
as §1

Assay [11] has as its target Candidapepsin-4 (Candida albicans (strain WO-1) (Yeast)) (UniProt P43093). Nature of the assay: Inhibition of SAP4-dependent growth in Candida albicans SAP2MS4B expressing SAP4ex4A at 100 uM incubated in YCB-BSA medium. In outline:
as §1

Assay [12] deals with Secreted aspartic protease 3 (Candida albicans) (UniProt P0CY28). Nature of the assay: Inhibition of SAP3-dependent growth in Candida albicans SAP2MS4B expressing SAP3ex4A at 100 uM incubated in YCB-BSA medium. In outline:
as §2

The target of assay [13] is Secreted aspartic protease 2 (Candida albicans) (UniProt P0CS83). The experiment in a line: Inhibition of SAP2-dependent growth in Candida albicans SAP2MS4B expressing SAP2ex4A at 100 uM incubated in YCB-BSA medium. In outline:
as §2

Assay [14] deals with Secreted aspartic protease 1 (Candida albicans) (UniProt P0CY26). Nature of the assay: Inhibition of SAP1-dependent growth in Candida albicans SAP2MS4B expressing SAP1ex4A at 100 uM incubated in YCB-BSA medium. In outline:
as §2

The target of assay [15] is T1, Secreted aspartic protease 9 (Candida albicans). The experiment in a line: Inhibition of SAP9-dependent growth in Candida albicans SAP2MS4B expressing SAP9deltaC493 at 100 uM incubated in YCB-BSA medium. In a few lines:
as §1

Active and inactive are the calls of the source. No cut-off for these calls is given here.

Candidapepsin-4 (Candida albicans (strain WO-1) (Yeast)), sequence (P43093 whole entry): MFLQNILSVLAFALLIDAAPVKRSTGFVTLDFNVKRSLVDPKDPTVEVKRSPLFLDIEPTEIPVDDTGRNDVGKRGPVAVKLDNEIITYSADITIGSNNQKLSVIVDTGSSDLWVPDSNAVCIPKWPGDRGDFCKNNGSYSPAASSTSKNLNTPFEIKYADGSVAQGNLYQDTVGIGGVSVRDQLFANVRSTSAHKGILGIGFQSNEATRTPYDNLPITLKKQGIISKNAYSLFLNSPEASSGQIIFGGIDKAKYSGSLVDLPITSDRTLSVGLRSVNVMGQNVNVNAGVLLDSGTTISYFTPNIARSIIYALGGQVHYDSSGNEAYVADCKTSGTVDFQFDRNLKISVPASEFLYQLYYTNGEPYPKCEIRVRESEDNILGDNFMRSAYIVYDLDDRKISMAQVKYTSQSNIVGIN
Secreted aspartic protease 6 (Candida albicans), sequence (P43095 whole entry): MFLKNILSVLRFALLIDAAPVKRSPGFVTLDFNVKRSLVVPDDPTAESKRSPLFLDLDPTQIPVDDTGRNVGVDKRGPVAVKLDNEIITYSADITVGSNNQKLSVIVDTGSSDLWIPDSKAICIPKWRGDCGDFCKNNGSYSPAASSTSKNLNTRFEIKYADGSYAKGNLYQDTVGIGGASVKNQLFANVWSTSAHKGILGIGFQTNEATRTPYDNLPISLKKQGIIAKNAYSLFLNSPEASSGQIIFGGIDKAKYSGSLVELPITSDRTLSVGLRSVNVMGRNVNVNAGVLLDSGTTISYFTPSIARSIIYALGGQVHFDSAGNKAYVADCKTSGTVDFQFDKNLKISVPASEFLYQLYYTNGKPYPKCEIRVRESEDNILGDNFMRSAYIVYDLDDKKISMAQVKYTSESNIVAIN
Secreted aspartic protease 1 (Candida albicans), sequence (P0CY26 whole entry): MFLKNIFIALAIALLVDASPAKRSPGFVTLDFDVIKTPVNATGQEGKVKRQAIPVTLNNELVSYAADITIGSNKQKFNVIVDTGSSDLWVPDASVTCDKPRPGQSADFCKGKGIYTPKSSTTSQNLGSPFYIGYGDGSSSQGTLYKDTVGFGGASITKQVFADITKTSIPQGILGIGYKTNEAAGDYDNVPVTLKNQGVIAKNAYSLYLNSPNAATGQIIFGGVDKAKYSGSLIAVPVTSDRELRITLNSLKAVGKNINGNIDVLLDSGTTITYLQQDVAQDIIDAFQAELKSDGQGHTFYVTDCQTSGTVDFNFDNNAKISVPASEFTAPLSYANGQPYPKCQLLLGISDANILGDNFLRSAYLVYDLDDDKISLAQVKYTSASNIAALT
Secreted aspartic protease 2 (Candida albicans), sequence (P0CS83 57-398 limits assumed): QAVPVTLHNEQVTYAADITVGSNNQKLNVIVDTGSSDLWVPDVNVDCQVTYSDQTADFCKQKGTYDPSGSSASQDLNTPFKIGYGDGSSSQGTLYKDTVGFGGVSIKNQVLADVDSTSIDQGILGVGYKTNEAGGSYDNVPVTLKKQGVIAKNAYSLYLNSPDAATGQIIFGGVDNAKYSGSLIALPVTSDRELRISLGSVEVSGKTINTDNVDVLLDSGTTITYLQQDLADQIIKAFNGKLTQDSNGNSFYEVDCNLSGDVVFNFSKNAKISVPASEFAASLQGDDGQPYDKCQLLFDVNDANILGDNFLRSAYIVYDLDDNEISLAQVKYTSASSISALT

In the case of `CC(C)CC(=O)N[C@H](C(=O)N[C@H](C(=O)N[C@@H](CC(C)C)[C@@H](O)CC(=O)N[C@@H](C)C(=O)N[C@@H](CC(C)C)[C@@H](O)CC(=O)O)C(C)C)C(C)C`, the outcome in assay [1], in assay [2], in assay [3], in assay [4], in [5] and in assay [6] was Active. Also, the outcome in [7] was Active.

As for `CC(C)c1nc(CN(C)C(=O)N[C@H](C(=O)N[C@@H](Cc2ccccc2)C[C@H](O)[C@H](Cc2ccccc2)NC(=O)OCc2cncs2)C(C)C)cs1`, the result in [8], in [9], in [10], in assay [11] and in assay [15] was inactive. The outcome in assay [12], in [13] and in [14] was Active.

With `CC(C)(C)NC(=O)[C@@H]1C[C@@H]2CCCC[C@@H]2CN1C[C@@H](O)[C@H](Cc1ccccc1)NC(=O)[C@H](CC(N)=O)NC(=O)c1ccc2ccccc2n1`, the outcome in [8], in [9], in [10], in assay [11] and in assay [15] was inactive. In assay [14], the outcome was Active.
